According to PMC5943194 (Environmental science and pollution research international, 2017):
Entries after “also recorded” stand apart in the source; their conditions may differ.

Legend:
estrogen receptor (ER) [1] = target: T1, estrogen receptor (ER) (Homo sapiens, UniProt P03372); assay: ER-CALUX assay, ER-antagonistic activity, co-exposure with E2; format: cell-based; settings: T47D.Luc cells, 24 h; for ER-antagonistic Response at 25 μM (% of E2 response): in the presence of E2 (5 pM); for Modulation of E2-dependent induction of luciferase activity, in words: combined exposure with E2 (5 pM)
T1 sequence (P03372 whole entry): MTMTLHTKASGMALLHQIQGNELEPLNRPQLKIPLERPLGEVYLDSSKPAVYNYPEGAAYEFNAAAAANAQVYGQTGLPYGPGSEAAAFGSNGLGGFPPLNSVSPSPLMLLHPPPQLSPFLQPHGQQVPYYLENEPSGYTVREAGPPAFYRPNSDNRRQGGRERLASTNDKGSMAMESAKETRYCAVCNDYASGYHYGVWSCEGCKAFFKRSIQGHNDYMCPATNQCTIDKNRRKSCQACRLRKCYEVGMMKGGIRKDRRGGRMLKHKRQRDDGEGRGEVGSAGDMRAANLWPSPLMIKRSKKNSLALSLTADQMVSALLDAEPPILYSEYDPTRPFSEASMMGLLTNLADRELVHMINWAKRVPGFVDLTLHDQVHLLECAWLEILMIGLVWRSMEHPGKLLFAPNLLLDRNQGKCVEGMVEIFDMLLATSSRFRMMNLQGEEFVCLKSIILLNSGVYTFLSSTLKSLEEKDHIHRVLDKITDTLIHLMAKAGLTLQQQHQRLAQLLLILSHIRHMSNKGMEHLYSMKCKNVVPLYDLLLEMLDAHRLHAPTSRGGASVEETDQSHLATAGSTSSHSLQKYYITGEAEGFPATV
In short: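 ER-CALUX in T47D.Luc cells (passages 22–25) kept in phenol red-free DMEM/F12 with 5% charcoal/dextran FBS. Test compound in DMSO was co-exposed with E2 (5 pM) for 24 h, then cells were lysed at pH 7.8 and luciferase read. IC25/IC50 are concentrations inhibiting E2-induced luciferase by 25/50%, calculated from full dose-response curves. Three independent experiments in triplicate.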

RyRs = settings: ref Pessah et al. 2009; cited from earlier work
[2] = tested on: ER target gene TFF1 mRNA in MCF-7 cells; assay: Modulation of E2-induced TFF1 mRNA in MCF-7 cells; format: cell-based, human; settings: 25 μM, 24 h, co-exposure with E2
In short: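 MCF-7 cells (passages 15–18) in phenol red-free DMEM/F12 with 5% charcoal/dextran FBS were co-exposed for 24 h to test compound (25 μM) plus E2 (5 pM). TFF1 mRNA was measured by qRT-PCR: RT 50°C 20 min, 95°C 15 min, then 40 cycles of 95°C 15 s/60°C 60 s. PBGD was the reference gene, with comparative Ct analysis. Three independent experiments, n=6.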

[3] = tested on: CAR-dependent CYP2B6 mRNA in HepaRG cells; assay: CAR-agonistic response: induction of CYP2B6 mRNA in differentiated HepaRG cells; format: cell-based, human; settings: CYP2B6 mRNA, HepaRG, 24 h, relative to PB (2 mM)
In short: (§1)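 Differentiated HepaRG cells (passages 7–9) were grown 14 days in growth medium, then 14 days in differentiation medium, and returned to growth medium 3 days before a 24 h exposure to test compound (0.01–25 μM). CYP2B6 and CYP3A4 mRNA were measured by qRT-PCR (PBGD reference, comparative Ct) relative to PB (2 mM) and RIF (50 μM), respectively. EC25/EC50 were taken from dose-response curves.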

[4] = tested on: PXR-dependent CYP3A4 mRNA in HepaRG cells; assay: PXR-agonistic response: induction of CYP3A4 mRNA in differentiated HepaRG cells; format: cell-based, human; settings: 24 h
In short: as §1

estrogen receptor (ER) [5] = target: T1, estrogen receptor (ER); assay: ER-CALUX assay, ER-agonistic activity; format: cell-based; settings: T47D.Luc cells, 24 h; for ER-agonistic Response at 10 μM (% of E2max): relative to E2 (15 pM)
In short: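 T47D.Luc cells (passages 22–25) stably carry pEREtataLuc and were exposed in phenol red-free DMEM/F12 with 5% charcoal/dextran FBS. Cells were seeded at 20,000 cells/cm2 and dosed 24 h later with test compound in DMSO for 24 h. They were then lysed (10 mM Tris, 2 mM DTT, 2 mM EGTA, pH 7.8) and luciferase measured. RLU minus DMSO control gave fold induction relative to E2 (15 pM) maximum.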

[6] = tested on: ER target gene TFF1 mRNA in MCF-7 cells; assay: Induction of TFF1 mRNA in MCF-7 cells; format: cell-based, human; settings: 25 μM, 24 h
In short: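 MCF-7 cells (passages 15–18) were moved to phenol red-free DMEM/F12 with 5% charcoal/dextran FBS and 1% non-essential amino acids. After 24 h in fresh medium they were treated for 24 h with 25 μM test compound. TFF1 mRNA was quantified by one-step qRT-PCR (PBGD reference, comparative Ct) and expressed relative to maximal induction by E2 (15 pM). Three independent experiments, n=6.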

[7] = tested on: CYP2B6 mRNA (CAR-dependent); assay: CAR-agonistic response: induction of CYP2B6 mRNA in differentiated HepaRG cells; format: cell-based, human; settings: human, differentiated HepaRG cells
In short: as §1

[8] = tested on: all cell lines (T47D.Luc, MCF-7, LNCaP, HepaRG); assay: Cytotoxicity, neutral red assay; format: cell-based, human; settings: up to 25 μM concentration
ER = settings: ref Hamers et al. 2011; cited from earlier work
AR = settings: ref Hamers et al. 2011; cited from earlier work
[9] = tested on: AR target gene PSA mRNA in LNCaP cells; assay: Suppression of DHT-induced PSA mRNA in LNCaP cells; format: cell-based, human; settings: 25 μM, 24-h co-exposure to 1 nM DHT
In short: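 LNCaP cells (passages 4–6) were grown in RPMI-1640 with 10% FBS, then moved to phenol red-free RPMI-1640 with 5% dextran/charcoal-treated serum. After 24 h in fresh medium they were co-treated for 24 h with test compound and DHT (1 nM). PSA mRNA was measured by qRT-PCR (PBGD reference, comparative Ct) and expressed relative to DHT alone. Three independent experiments, n=6.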

[10] = CYP3A4 mRNA, relative to RIF (50 μM)

Compound | ER-antagonistic Response at 25 μM (% of E2 response) (estrogen receptor (ER) [1]) | Modulation of E2-dependent induction of luciferase activity, in words (estrogen receptor (ER) [1]) | Activity towards RyR, in words (RyRs) | Effect on E2-induced TFF1 gene expression, in words [2] | CAR-agonistic Maximum response at 5 μM (% of PB max) [3] | CAR-agonistic response EC25 [3] [µM] | PXR-dependent CYP3A4 mRNA induction, in words [4] | PXR-agonistic Maximum response at 25 μM (% of RIF max) [4, 10] | PXR-agonistic response EC25 [4, 10] [µM] | ER-mediated activity (induction of luciferase), in words (estrogen receptor (ER) [5]) | ER-agonistic Response at 10 μM (% of E2max) (estrogen receptor (ER) [5]) | Estrogenicity (TFF1 mRNA induction), in words [6] | EC50 at 24 h [7] [µM] | Cytotoxicity [8] | ER activity in luciferase reporter gene assays, in words (ER) | AR activity in luciferase reporter gene assays, in words (AR) | Antiandrogenic activity (suppression of DHT-induced PSA mRNA), in words [9]
Clc1ccc(Cl)c(-c2c(Cl)ccc(Cl)c2Cl)c1Cl [(−)-PCB 136, 2,2',3,3',6,6'-hexachlorobiphenyl] | 27 % of E2 response | exhibited antiestrogenic effects, especially at higher concentrations | activate RyRs | inactive | 51 % of PB max | 0.7 | significantly more potent inducer of PXR activity than (+)-PCB 136; also recorded: significantly more potent inducer of CYP3A4 mRNA than (+)-PCB 136 | 38 % of RIF max | 7.4 | did not induce a significant increase of luciferase activity | 27 % of E2max | – | – | – | – | – | –
Clc1ccc(Cl)c(-c2c(Cl)ccc(Cl)c2Cl)c1Cl [(+)-PCB 136, 2,2',3,3',6,6'-hexachlorobiphenyl] | 123 % of E2 response | slightly potentiated E2-dependent induction of luciferase activity | no significant activity towards the RyR | significantly potentiated the E2-induced TFF1 gene expression | 38 % of PB max | 1.0 | – | 17 % of RIF max | – | estrogenic; also recorded: strong ER-mediated activity | 89 % of E2max | relatively high estrogenicity | 6.6 | – | – | – | –
Clc1ccc(Cl)c(-c2c(Cl)ccc(Cl)c2Cl)c1Cl (racemic) [(±)-PCB 136, 2,2',3,3',6,6'-hexachlorobiphenyl] | 81 % of E2 response | – | – | significantly potentiated the E2-induced TFF1 gene expression | – | – | – | – | – | intermediate effect | 63 % of E2max | – | – | no cytotoxicity was observed | ER-agonistic | AR-antagonistic | significant antiandrogenic activity
